Assay results published in ChEMBL document CHEMBL2346644, “Anti-HBV active constituents from Piper longum” (Bioorg Med Chem Lett, 2013).

Columns and labels:
Hepatitis B virus [1] = assay: Antiviral activity against Hepatitis B virus-infected human HepG2(2.2.15) cells assessed as inhibition of HBsAg secretion; assay type: functional, organism-based
Method in brief: (§1)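 Secretion of HBsAg and HBeAg by the HBV-producing Hep G2.2.15 line was measured after compound treatment. IC50 is the concentration giving 50% inhibition of antigen secretion. Lamivudine (3TC) served as the positive control. Values are the mean of two independent experiments.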

[2] = Cytotoxicity against human HepG2(2.2.15) cells; assay type: cell-based
Method in brief: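 The CC50, the concentration causing 50% cytotoxicity, was determined in Hep G2.2.15 cells. Values are the mean of two independent experiments.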

Hepatitis B virus [3] = assay: Antiviral activity against Hepatitis B virus-infected human HepG2(2.2.15) cells assessed as inhibition of HBeAg secretion; assay type: functional, organism-based; method in brief: as §1
[4] = Selectivity index, ratio of CC50 for human HepG2(2.2.15) cells to IC50 for Hepatitis B virus-infected human HepG2(2.2.15) cells assessed as inhibition of HBeAg secretion; assay type: functional
Method in brief: (§2)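 SI was calculated as CC50/IC50 from Hep G2.2.15 cytotoxicity and from inhibition of HBeAg or HBsAg secretion. The underlying values are means of two independent experiments.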

[5] = Selectivity index, ratio of CC50 for human HepG2(2.2.15) cells to IC50 for Hepatitis B virus-infected human HepG2(2.2.15) cells assessed as inhibition of HBsAg secretion; assay type: functional; method in brief: as §2

Structure (SMILES) | IC50 (Hepatitis B virus [1]) | CC50 [2] | IC50 (Hepatitis B virus [3]) | Ratio CC50/IC50 [4] | Ratio CC50/IC50 [5]
COc1cc(CC/C=C/C(=O)N2CCCCC2)ccc1O | 2700 µM | > 2700 µM | > 2700 µM | – | –
CCCCCCCCCCCCCCC/C=C/C=C/C(=O)NCC(C)C | 580 µM | 1580 µM | 1070 µM | 1.5 | 2.7
O=C1NCC[C@H](O)[C@H]1O | > 1220 µM | > 1220 µM | > 1220 µM | – | –
O=C(/C=C/CCCC[C@H](O)[C@H](O)c1ccc2c(c1)OCO2)N1CCCCC1 (relative stereo) | 130 µM | 320 µM | 160 µM | 2 | 2.5
O=C(/C=C/CCCC[C@@H](O)[C@H](O)c1ccc2c(c1)OCO2)N1CCCCC1 (relative stereo) | 110 µM | 210 µM | 110 µM | 1.9 | 1.9
O=C1C=CCCN1 [5,6-DIHYDRO-2(1H)-PYRIDINONE] | > 14000 µM | 9900 µM | > 14000 µM | – | –
CC(C)CNC(=O)/C=C/C=C/CCCCCC/C=C/c1ccc2c(c1)OCO2 [GUINEENSINE] | < 50 µM | 150 µM | < 50 µM | >3 | >3
Nc1ccn([C@@H]2CS[C@H](CO)O2)c(=O)n1 [LAMIVUDINE] | 28800 µM | – | 30400 µM | 1 | 1.1
CC(CC(=O)O)(CC(=O)O)OC[C@H]1O[C@@H](OC/C=C/c2ccccc2)[C@H](O)[C@@H](O)[C@@H]1O [LONGUMOSIDE B] | > 3750 µM | > 3750 µM | > 3750 µM | – | –
O=C(/C=C/C=C/c1ccc2c(c1)OCO2)N1CCCCC1 [PIPERINE] | 150 µM | 2350 µM | 140 µM | 16.8 | 15.7
CC(C)CNC(=O)/C=C/C=C/c1ccc2c(c1)OCO2 [PIPERLONGUMININE] | > 4510 µM | 320 µM | > 4510 µM | – | –
